Laboratory results published in ChEMBL document CHEMBL4392827, “Tryptamine derivatives disarm colistin resistance in polymyxin-resistant gram-negative bacteria” (Bioorg Med Chem, 2019).
Active and inactive are the calls of the source. No cut-off for these calls is given here.

What was measured:
[1] = tested on: Acinetobacter baumannii; assay: Potentiation of colistin-induced antimicrobial activity against colistin-resistant Acinetobacter baumannii 4106 assessed as fold reduction in colistin MIC at 60 uM after 18 hrs by broth microdilution assay; format: functional
In short: (§1)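 Checkerboard-style resensitization following adapted CLSI broth microdilution. Bacteria were grown 4–6 h in CAMHB and subcultured to 5×10^5 CFU/mL. Adjuvant was added from DMSO stock and held constant while colistin was serially diluted in the dosed subculture. Plates were incubated stationary at 37°C for 18 h, then MICs were read. Fold reduction was taken relative to the colistin MIC without adjuvant.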

[2] = tested on: Acinetobacter baumannii; assay: Potentiation of colistin-induced antimicrobial activity against colistin-resistant Acinetobacter baumannii isolate 4112 assessed as fold reduction in colistin MIC at 60 uM after 18 hrs by broth microdilution assay; format: functional; in short: as §1
[3] = tested on: Acinetobacter baumannii; assay: Potentiation of colistin-induced antimicrobial activity against colistin-sensitive Acinetobacter baumannii 5075 assessed as fold reduction in colistin MIC at 60 uM after 18 hrs by broth microdilution assay; format: functional
In short: (§2)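 Bacteria grown 4–6 h in cation-adjusted Mueller-Hinton broth and diluted to 5 ×10^5 CFU/mL. Adjuvant from DMSO stock held at fixed 60 μM while colistin is twofold serially diluted in the same adjuvant-dosed broth. Plates sealed and kept stationary at 37°C for 18 h. Colistin MIC read and fold reduction taken relative to colistin alone.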

[4] = tested on: Klebsiella pneumoniae; assay: Potentiation of colistin-induced antimicrobial activity against Klebsiella pneumoniae ATCC BAA-2146 expressing NDM1 gene assessed as fold reduction in colistin MIC at 60 uM after 18 hrs by broth microdilution assay; format: functional; in short: as §2
[5] = tested on: Klebsiella pneumoniae; assay: Potentiation of colistin-induced antimicrobial activity against colistin-resistant Klebsiella pneumoniae isolate A5 assessed as fold reduction in colistin MIC at 60 uM after 18 hrs by broth microdilution assay; format: functional; in short: as §1
[6] = tested on: Acinetobacter baumannii; assay: Potentiation of colistin-induced antimicrobial activity against colistin-resistant Acinetobacter baumannii isolate 3942 assessed as fold reduction in colistin MIC at 60 uM after 18 hrs by broth microdilution assay; format: functional; in short: as §1
[7] = tested on: Escherichia coli; assay: Potentiation of colistin-induced antimicrobial activity against Escherichia coli ATCC 25922 assessed as fold reduction in colistin MIC at 60 uM after 18 hrs by broth microdilution assay; format: functional; in short: as §2
[8] = tested on: Acinetobacter baumannii; assay: Potentiation of colistin-induced antimicrobial activity against Acinetobacter baumannii ATCC 17978 assessed as fold reduction in colistin MIC at 60 uM after 18 hrs by broth microdilution assay; format: functional; in short: as §2
[9] = tested on: Escherichia coli; assay: Potentiation of colistin-induced antimicrobial activity against colistin-resistant Escherichia coli ATCC 25922 expressing mcr1 gene assessed as fold reduction in colistin MIC at 60 uM after 18 hrs by broth microdilution assay; format: functional; in short: as §1
[10] = tested on: Acinetobacter baumannii; assay: Potentiation of colistin-induced antimicrobial activity against colistin-resistant Acinetobacter baumannii isolate 3941 assessed as fold reduction in colistin MIC at 60 uM after 18 hrs by broth microdilution assay; format: functional; in short: as §1
[11] = tested on: Klebsiella pneumoniae; assay: Potentiation of colistin-induced antimicrobial activity against colistin-resistant Klebsiella pneumoniae isolate C3 assessed as fold reduction in colistin MIC at 60 uM after 18 hrs by broth microdilution assay; format: functional; in short: as §1
[12] = tested on: Klebsiella pneumoniae; assay: Potentiation of colistin-induced antimicrobial activity against colistin-resistant Klebsiella pneumoniae B9 assessed as fold reduction in colistin MIC at 60 uM after 18 hrs by broth microdilution assay; format: functional; in short: as §1
[13] = tested on: Acinetobacter baumannii; assay: Potentiation of colistin-induced antimicrobial activity against colistin-resistant Acinetobacter baumannii ATCC 17978 expressing mcr1 gene assessed as fold reduction in colistin MIC at 60 uM after 18 hrs by broth microdilution assay; format: functional; in short: as §1
[14] = tested on: Escherichia coli; assay: Toxicity in Escherichia coli ATCC 25922 after 18 hrs by broth microdilution assay; format: organism-based; conditions: in vitro
In short: (§3)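 Single-agent MIC per CLSI broth microdilution. Cells from a 4–6 h culture in cation-adjusted Mueller-Hinton broth adjusted to 5 ×10^5 CFU/mL. Compound (DMSO stock) added to 200 μM top concentration and twofold serially diluted six times, with an untreated control row. Plates sealed and incubated stationary at 37°C for 18 h before MIC read.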

[15] = tested on: Acinetobacter baumannii; assay: Toxicity in Acinetobacter baumannii 4106 after 18 hrs by broth microdilution assay; format: organism-based; conditions: in vitro; in short: as §3
[16] = tested on: Klebsiella pneumoniae; assay: Toxicity in Klebsiella pneumoniae B9 after 18 hrs by broth microdilution assay; format: organism-based; in short: as §3
[17] = tested on: Acinetobacter baumannii; assay: Toxicity in Acinetobacter baumannii ATCC 17978 expressing mcr1 gene after 18 hrs by broth microdilution assay; format: organism-based; in short: as §3
[18] = tested on: Klebsiella pneumoniae; assay: Induction of membrane permeabilization in colistin-resistant Klebsiella pneumoniae isolate C3 at 60 uM measured after 1 hr by SYTO-9/propidium iodide staining based fluorescence assay relative to control; format: functional
In short: (§4)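 Cells were grown overnight in CAMHB at 37°C, diluted 1:10 and grown 4 h more to an OD600 of ~0.3. They were pelleted, washed with sterile water and resuspended at 1/10 volume in water containing compound. After 1 h at 37°C with shaking, cells were washed and stained with SYTO-9/propidium iodide (1:1, 3 μL/mL) for 15 min at RT. Emission was read at 530 and 645 nm (excitation 485 nm), and the green/red ratio was expressed as % of the untreated control.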

[19] = Hemolytic activity in sheep erythrocytes assessed as hemolysis at 100 uM incubated for 1 hr under shaking condition by UV-spectrophotometry; format: ADME, cell-based, Ovis aries, Erythrocyte; conditions: read-out: Activity
In short: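 Washed sheep erythrocytes (defibrinated blood spun, resuspended in PBS three times) diluted 10-fold in PBS containing compound from DMSO stock. DMSO negative control (0% lysis), 1% Triton X100 positive control (100% lysis). 1 h at 37°C with shaking, then spun 10 min at 10,000 rpm and supernatant diluted 1:40 in distilled water.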

[20] = tested on: Acinetobacter baumannii; assay: Induction of membrane permeabilization in colistin-resistant Acinetobacter baumannii isolate 3942 at 60 uM measured after 1 hr by SYTO-9/propidium iodide staining based fluorescence assay relative to control; format: functional; in short: as §4

| SMILES | fold change (FC) [1] | fold change (FC) [2] | fold change (FC) [3] | fold change (FC) [4] | fold change (FC) [5] | fold change (FC) [6] | fold change (FC) [7] | fold change (FC) [8] | fold change (FC) [9] | fold change (FC) [10] | fold change (FC) [11] | fold change (FC) [12] | fold change (FC) [13] | MIC [14] [µM] | MIC [15] [µM] | MIC [16] [µM] | MIC [17] [µM] | Activity [18] | hemolysis at 1 h, 100 µM [19] [%] | Activity [20] |
| --- | --- | --- | --- | --- | --- | --- | --- | --- | --- | --- | --- | --- | --- | --- | --- | --- | --- | --- | --- | --- |
| O=C(NCCc1c[nH]c2ccccc12)c1cc(Br)c(Br)[nH]1 | 512 | 512 | 2 | 2 | 256 | 512 | 4 | 4 | 8 | 256 | 1024 | 2048 | 32 | – | – | – | – | – | – | – |
| O=C(NCCc1c[nH]c2ccccc12)c1cc(I)c(I)[nH]1 | 128 | 128 | 2 | 2 | 256 | 128 | 2 | 2 | 4 | 128 | 512 | 2048 | 16 | – | – | – | – | – | – | – |
| O=C(NCCCc1c[nH]c2ccccc12)c1cc(Br)c(Br)[nH]1 | 512 | 256 | 4 | 2 | 256 | 256 | 2 | 4 | 16 | 256 | 1024 | 4096 | 32 | > 200 | > 200 | > 200 | > 200 | – | – | – |
| O=C(NCCc1c[nH]c2cc(F)ccc12)c1cc(Br)c(Br)[nH]1 | 512 | 512 | 2 | 2 | 256 | 512 | 2 | 2 | 8 | 512 | 512 | 64 | 32 | > 200 | > 200 | > 200 | > 200 | – | – | – |
| O=C(NCc1ccc2cc[nH]c2c1)c1cc(Br)c(Br)[nH]1 | 256 | 256 | 2 | 0 | 256 | 128 | 2 | 2 | 8 | 128 | 512 | 2048 | 32 | > 200 | > 200 | > 200 | > 200 | – | – | – |
| Cc1cccc2c(CCNC(=O)c3cc(Br)c(Br)[nH]3)c[nH]c12 | 256 | 256 | 2 | 2 | 256 | 256 | 2 | 2 | 8 | 256 | 512 | 512 | 32 | > 200 | > 200 | > 200 | > 200 | – | – | – |
| O=C(NCCc1c[nH]c2ccccc12)c1cc(I)c[nH]1 | 64 | 32 | 0 | 2 | 32 | 32 | 2 | 2 | – | 64 | 128 | 2048 | 16 | – | – | – | – | – | – | – |
| CCCCn1cc(CCNC(=O)c2cc(Br)c(Br)[nH]2)c2ccccc21 | 0 | – | – | – | – | – | – | – | 0 | – | – | 0 | 0 | > 200 | > 200 | > 200 | > 200 | inactive | < 1 | inactive |
| O=C(NCCc1c[nH]c2ccccc12)c1cccc(Br)n1 | 16 | 8 | 0 | 2 | 0 | 8 | 2 | 2 | – | 8 | 512 | 1024 | – | – | – | – | – | – | – | – |
| O=C(NCc1cc2ccccc2[nH]1)c1cc(Br)c(Br)[nH]1 | 2048 | 512 | 2 | 0 | 512 | 256 | 2 | 2 | 16 | 256 | 2048 | 4096 | 32 | > 200 | > 200 | > 200 | > 200 | – | – | – |
